PubChem BioAssay
Values without a mark were called inactive. Results filed as inconclusive are left out. The source made the active and inactive calls.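 The calls were made as follows, unless noted: active = RAM network inhibition above 8.4% in each of two replicates, 3 SD over the compound average; inconclusive = above 8.4% inhibition in only one replicate; inactive = 8.4% inhibition or less in each replicate.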

What was measured:
[1] = OD615 S. cerevisiae growth inhibition, permissive medium, pilot counter-assay, permissive growth control for S. cerevisiae lifespan shortening project (AID 705;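 active = growth inhibition above 25% in both replicates, a cutoff set 3 SD above the mean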); settings: OD615, 24 h, at 10 µM, hits give high values
How it was run: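 System: S. cerevisiae with engineered DeaD lifespan system / Measured by: absorbance (optical density) at 615 nm / Read-out: reduction in yeast growth (OD615) / Times: 4 h cell pre-growth, 24 h exposure at 30 °C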

[2] = Restrictive medium S. cerevisiae growth inhibition, OD615, pilot screen of yeast lifespan reduction project, restrictive growth control (AID 706;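 active = growth inhibition above a set limit, 3 SD over mean compound inhibition, in both replicates, cut at about 43% in these data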;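 also: modified DeaD lifespan yeast strain shifted to restrictive glucose medium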); settings: OD615, 48 h, at 10 µM, hits give high values
How it was run: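 System: Engineered S. cerevisiae DeaD strain | Buffer or medium: Glucose-based CSMM-D restrictive medium | Schedule: 4 h pre-incubation, 48 h exposure at 30 °C | Technique: Optical density at 615 nm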

[3] = growth suppression of beta-catenin knockout HCT116, pilot screen, human colon tumor cells (AID 823;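 active = cell viability at or below a set limit in both duplicate runs, the limit being the all-compound median minus 4 SD, cut at about 23% in these data, passing the limit was not always enough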;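 also: 0% = wells killed by 20 µM Hyamine and 100% = untreated DMSO cell wells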); settings: CellTiter-Glo, 60 h, at 10 µM, hits give low values
[4] = growth suppression of PTEN-deleted HCT116, pilot screen, cell-based, HCT116 clonal line, CellTiter-Glo (AID 824;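 active = viability at or below 27.92% in each of two runs, the all-compound median minus 4 SD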;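 also: 0% = 20 µM Hyamine control and 100% = vehicle cell control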); settings: 60 h, at 10 µM, hits give low values
[5] = inhibitors of the yeast RAM network, pilot screen, dse1pr::URA3 reporter, 5-FOA selection (AID 869;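 active = inhibition over a set limit, the all-compound mean plus 3 SD, in both replicate runs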;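 also: 0% = DMSO wells with no growth and 100% = 10 µM 1-NA-PP1 with full growth; RAM network block rescues cells from 5-FOA so hits raise OD615 growth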); settings: S. cerevisiae dse1pr::URA3 5-FOA growth, OD615, 2 d; at 10 µM; hits give high values; strain carries analog-sensitive mutant Cbk1 kinase
[6] = RAM signaling pathway blockade in yeast – S. cerevisiae, Pdr1DBD-CYC8 efflux-inhibited sensitized strain, primary screen (AID 1298);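 also: 0% = DMSO untreated cells without growth and 100% = 10 µM 1-NA-PP1 full growth; higher means more yeast growth rescued from 5-FOA killing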; settings: S. cerevisiae cbk1-as DSE1-URA3 strain, 5-FOA growth OD615, 2 d; at 50 µM; hits give high values
[7] = viability gain of MRP-1-high H69AR cells under doxorubicin, pilot screen, MRP-1 activator project, CellTiter-Glo, duplicate (AID 807;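 active = viability increase at or above a cutoff of the median across tested compounds plus 3 SD, cut at about 8.5% in these data, passing the limit was not always enough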;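 also: compound pretreatment 18-22 h then 72 h combined with doxorubicin; 0% = doxorubicin alone and 100% = vehicle without doxorubicin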); settings: H69AR viability with doxorubicin, CellTiter-Glo luminescence; at 10 µM; hits give high values

SMILES	growth inhibition [1] [%]	growth inhibition [2]	viability [3] [%]	viability [4] [%]	inhibition [5] [%]	RAM network inhibition [6] [%]	viability increase [7] [%]
CCOC(=O)/C=C1\SCC(=O)N1CCOc1cccc(Br)c1	-18.6	-29.1%	85.5	80.4	2.75	3.37	
Cc1noc(/C=C/N(C)C)c1S(=O)(=O)N1CCCC(C(=O)Nc2ccc3c(c2)OCO3)C1 (stereo not drawn)	-1.3	-0.88%	89.1	89.7	2.2	7.17	
CCOc1ccc2nc3ccc4[nH]onc4c3c2c1	0.485	1.57%	74.8	66.5	2.8	6.1	
COc1cc(C(c2sc3ncnn3c2O)N2CCN(c3ccccc3F)CC2)cc(OC)c1OC (stereo not drawn)	1.67	-0.84%	103	105	2.5	5.34	
COc1cc(Cl)c(C)cc1NC(=O)CSc1nnc(-c2cccnc2)n1Cc1ccco1	4.79		84.8	79.8	0.775	7.75	-3.48
CCOC(=O)CNC(=O)CSc1nnc(-c2ccco2)n1Cc1ccco1	6.66		97.2	98.2	0.765	3.76	-2.83
CC(=O)NC(=S)c1c(N)n(Cc2ccccc2)c(=O)n(C)c1=O	19.2		84.6	80	0.92	4.62	-3.97
COc1ccccc1C1CC(c2ccc(Cl)cc2Cl)Nc2nc(N)nn21 (stereo not drawn)	-5.97	25.2%	86.1	85	1.62	7.09	
O=C(CCc1ccccc1)Nc1nnc(-c2ccc3c(c2)CCCC3)o1	-1.89	11.3%	53.6	72.1	0.09	5.06	
CCc1nnc(NC(=O)c2ccc(S(=O)(=O)N(CC)CC)cc2)s1	-7.41	-3.27%	104	90.9	1.52	-0.37	
O=C1C=C(O)CC(c2ccc(Cl)cc2)C1 (stereo not drawn)	-2.77	0.79%		103	-0.37	8.23	
CCCCc1ccc(-c2nc(-c3ccncc3)no2)cc1	-16.1	-3.25%	65.8	75.9	3.17	3.23	
Cc1noc(/C=C/N(C)C)c1S(=O)(=O)N1CCCC(C(=O)NC2CCCCC2C)C1 (stereo not drawn)	-2.76	-6.36%	87.1	83.2	1.89	7.7	
Oc1c(C(c2cccs2)N2CCN(c3cccc(Cl)c3)CC2)sc2ncnn12 (stereo not drawn)	-8.2	5.16%	88.1	90.5	1.94	3.42	
Cn1c(=O)[nH]c(=O)c2c1nc(SCC(=O)Nc1ccccc1)n2Cc1ccccc1	-4.58	0.385%	92	94.6	0.935	2.08	
Cc1cccc(C2CC(c3ccccc3)Nc3ncnn32)c1 (stereo not drawn)	3.16	13.8%	91.9	93.8	1.7	0.37	
CCN1CCN(C(=O)C(NS(=O)(=O)c2ccc3nc(C)sc3c2)C(C)C)CC1 (stereo not drawn)	-15.9		99.4	95.2	0.845	-0.04	-0.67
Cc1ccc(OCC(=O)Nc2cc(-c3nn4c(C)nnc4s3)ccc2C)cc1	0.12		93.7	88	3.09	10.7	-4.09
Brc1ccc(CSc2ncn[nH]2)cc1	-0.435	12.1%	95.3	95.3	0.94	0.27	
Cc1cccc(-n2ncc3c(N4CC(C)CC(C)C4)ncnc32)c1 (stereo not drawn)	-1.33	-3.92%	59.9	78.1	1.74	6.19	

SMILES	growth inhibition [1] [%]	growth inhibition [2]	viability [3] [%]	viability [4] [%]	inhibition [5] [%]	RAM network inhibition [6] [%]	viability increase [7] [%]
O=C(CSCc1ccc(Cl)cc1)NCC1CCCO1 (stereo not drawn)	-7.79	-2.08%	102	101	1.34	3.99	
O=C(O)c1cccc(N2C(=O)C3CC=C(Cl)CC3C2=O)c1 (stereo not drawn)	-4.4	-10.2%	95.6	92.4	1.16	3.38	
Cc1onc(-c2ccccc2)c1C(=O)Nc1nnc(N(C)Cc2ccccc2)s1	-12.4	-20.5%	89.8	88.8	1.02	9.12	
N#Cc1nc(COc2cccc(Cl)c2)oc1N1CCCC1	4.94	11.2%	82.7	82.7	-0.7	0.47	
Cc1ccc(-c2nn3c(C)nnc3s2)cc1NC(=O)c1ccc(Br)o1	4.25		105	93	3	8.4	-3.03
Cc1noc(/C=C/N(C)C)c1S(=O)(=O)N1CCCC(C(=O)NCc2ccco2)C1 (stereo not drawn)	4.93	-2.94%	97.6	92.1	0.86	4.7	
CCOc1ccccc1N1CSC2=C(C#N)C(c3c(OC)ccc4ccccc34)CC(=O)N2C1 (stereo not drawn)	4.14		67.3	65.5	3.73	3.99	-6.32
Cc1cccc(N(C)c2cc(C)nc3nc(C)nn23)c1	-14.5	-6.39%	64.8	53.3	2.03	5.5	
COc1ccc(NC(=O)CSc2nnc(Cn3c(=O)sc4ccccc43)n2C)c(OC)c1	2.11		101	92.7	-0.285	1.01	-4.82
COc1ccccc1CNC(=O)CN1CCN(Cc2ccc(Cl)cc2)C1=O	7.3	10.3%	98.3	92.5	1.5	0.67	
CC(NC(=O)CN1CCN(Cc2ccc(Cl)cc2)C1=O)c1ccc2c(c1)OCCO2 (stereo not drawn)	2.64	-21.2%	84.1	86.3	-0.3	0.27	
CCc1ccc(NC(=O)Cn2c(=O)oc3cc(S(=O)(=O)N4CCOCC4)ccc32)cc1	-11	-13.3%	99.8	89.2	1.83	8.19	
O=C1Cc2ccccc2C(=O)N1CCc1ccccc1	12.3	66% (active)	97.2	92.8	1.75	2.61	
Cc1cccc(N2CCN(C(=O)c3cc4c(=O)n(C)c5ccccc5c4n3C)CC2)c1C	-7.02	-6.91%	61.1	65.5	3.12	1.49	
COc1ccc(OCc2nnc3n2N=C(c2ccc(Br)cc2)CS3)cc1	3.29		70	72.2	0.955	3.18	2.18
CC(=O)C(Sc1ccc2nnc(-c3ccc(C)cc3)n2n1)C(C)=O	1.31		101	95.3	2.04	6.06	-4.69
CN(c1ccccc1)S(=O)(=O)c1ccc(C(=O)Nc2nccs2)cc1	-17.4	-19.6%	84.8	83.3	3.73	4.85	
O=C(O)c1cc2c(s1)-c1ccccc1OC2	6.14		96.9	98.7	0.165	-2.9	-4.32
CCOc1ccc2nc(N3CCC(C(=O)N4CCN(c5ncccn5)CC4)CC3)sc2c1		25.2%	82.1	90.9	1.76	-1.59	-3.04
